Source: PubChem (several laboratories)
Shown are actives, neighbours in structure and some others; about 1.6% of the full set was active somewhere.
Neddyl block = inhibitors of cullin neddylation, primary screen, biochemical, TR-FRET, uHTS, NAE and Ubc12 | NEDD8-conjugating enzyme Ubc12 (Homo sapiens) + NEDD8-activating enzyme E1 regulatory … | inhibition, % at 25 µM | 360,000 tested, 0.58% active | AID 651699, 2012; in the data active = inhibition above about 36%
Cardio protect = cardioprotection against H2O2-induced cell death, primary screen, uHTS, H9c2 cells, ATPLite luminescence; H9c2 cardiomyocytes, H2O2 injury protection, 2 h; protection from H2O2 cell death, % at 20 µM; 360,000 tested, 0.63% active; AID 588492, 2011;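 active = compounds giving at least 50% protection of heart cells from peroxide-induced death in the single-dose screen, raw or plate-pattern-corrected value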
ASAP1 GAP inh = inhibitors of human ASAP1 ArfGAP activity, primary screen, biochemical, fluorescence polarization. Arf-GAP with SH3 domain, ANK repeat and PH domain-containing protein 1 (Homo sapiens), …. ASAP1-stimulated ARF1 GTP hydrolysis, GDP FP detection. inhibition, % at 16.5 µM. 360,000 tested, 0.19% active. AID 624377, 2012; in the data active = inhibition above about 25%
ARFGAP1 inhibitor = inhibitors of rat ARFGAP1 GAP activity, primary screen, biochemical, fluorescence polarization, GDP tracer; Arfgap1-stimulated ARF1 GTP hydrolysis, GDP FP detection; inhibition, % at 16.5 µM; 360,000 tested, 0.26% active;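 active = inhibition above a per-plate limit, mean inhibition of low control wells plus 3 SD, cut at about 25% in these data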
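Assay system: purified rat His6-Arfgap1 residues 1-136 (GAP domain); Reagent: human Δ17 ARF1 bound to GTP; Dosing: 16.5 µM single point, 1.26% DMSO; Times: GTP hydrolysis reaction 2 h at 25 °C; Signal: FP, GDP Alexa 633 tracer displaced from anti-GDP antibody, 620/688 nm; Measure: % inhibition from polarization.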
ARFGAP1 confirm = ARFGAP1 inhibitor hit confirmation, biochemical, fluorescence polarization, triplicate; 890 tested, 30% active; shares compounds with ARFGAP1 inhibitor; ARFGAP1-stimulated ARF1 GTP hydrolysis, GDP tracer FP; inhibition, % at 16.5 µM;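 active = average inhibition over triplicates above the hit cutoff set in the earlier primary screen, cut at about 25% in these data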
Target sequence (Q62848 whole entry, looked up): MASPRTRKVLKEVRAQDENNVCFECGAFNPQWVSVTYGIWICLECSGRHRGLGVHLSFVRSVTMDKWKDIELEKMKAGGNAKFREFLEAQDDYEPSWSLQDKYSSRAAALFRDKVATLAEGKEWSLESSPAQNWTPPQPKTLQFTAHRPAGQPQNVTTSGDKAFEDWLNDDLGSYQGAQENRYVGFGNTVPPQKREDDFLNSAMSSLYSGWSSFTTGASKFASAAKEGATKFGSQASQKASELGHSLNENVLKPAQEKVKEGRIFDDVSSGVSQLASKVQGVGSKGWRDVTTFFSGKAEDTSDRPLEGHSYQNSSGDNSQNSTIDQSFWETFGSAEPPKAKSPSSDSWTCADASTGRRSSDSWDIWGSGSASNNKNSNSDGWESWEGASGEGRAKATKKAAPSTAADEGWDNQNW
Each line names hits and unclear results; the compound was inactive in the other large screens (follow-up assays come after a bar, where shown).

CCOC(=O)C1CCN(C(=O)c2ccc(OC)cc2OC)CC1	ARFGAP1 inhibitor 29 | ARFGAP1 confirm inactive
O=C(NCc1ccc(F)cc1)c1cc(C2CCCN(C(=O)c3ccccn3)C2)on1 (stereo not drawn)	none
Cc1nn(-c2ccccc2)c2nc(-c3ccccc3)cc(C(=O)N3CCOCC3)c12	none (not shown: Neddyl block)
CC(C(=O)Nc1nc(-c2ccc(F)c(F)c2)cs1)N1C(=O)C2CC=CCC2C1=O (stereo not drawn)	ARFGAP1 inhibitor 26.8 | ARFGAP1 confirm inactive
COc1ccc(NC(=O)N2c3ccccc3C(C)=CC2(C)C)cc1	none
Cn1c(=O)c2cc3ccc(Cl)cc3nc2n(C)c1=O	none
CC(=O)C1=C(C)N(Cc2ccc(F)cc2)C(=S)NC1c1cccc(F)c1 (stereo not drawn)	none (no result: Neddyl block, Cardio protect)
Cc1cc(=O)n(C2CCS(=O)(=O)C2)[nH]1 (stereo not drawn)	ARFGAP1 inhibitor 29.3 | ARFGAP1 confirm inactive
CN1C(=O)c2ccc(NC(=O)c3c(C(=O)O)cccc3[N+](=O)[O-])cc2C1=O	ARFGAP1 inhibitor 25.7 | ARFGAP1 confirm inactive
O=C(N/N=C/c1c[nH]c2ccccc12)c1[nH]c2ccc(Br)cc2c1-c1ccccc1	ARFGAP1 inhibitor 29.5 (not shown: Neddyl block) | ARFGAP1 confirm inactive
CC1(C)N=C(c2ccccc2)C(c2ccccc2)=N1	none
O=C(Nc1ccccc1)Nc1sccc1-c1nc2ccccc2s1	none
Cc1ccc(S(=O)(=O)Nc2ccccc2C(O)c2ccccc2)cc1 (stereo not drawn)	ARFGAP1 inhibitor 25.9 | ARFGAP1 confirm inactive
COc1ccc(NC(=O)c2ccc(NC(=O)COC(=O)CC(NC(=O)c3ccccc3Cl)c3ccccc3)cc2)cc1 (stereo not drawn)	ARFGAP1 inhibitor 26 | ARFGAP1 confirm inactive
Cc1ccc(S(=O)(=O)N2C[C@H]3[C@H]4C(=O)N(c5ccccc5)C(=O)[C@H]4C[C@H](OC(=O)NCc4ccccc4)[C@@]3(O)C2)cc1	none
CO/N=C/c1cccn1-c1nccc(OC)c1C#N	ARFGAP1 inhibitor 30.6 | ARFGAP1 confirm inactive
O=C1NC[C@H](c2ccccc2)OC(=O)[C@H](Cc2ccc(F)cc2)C/C=C\C[C@@H]1CC(=O)N(CCO)Cc1ccccc1	none
COc1ccc(NC(=O)COC(=O)c2c3c(nc4ccccc24)CCCC3)cc1Cl	ARFGAP1 inhibitor 27 | ARFGAP1 confirm inactive
O=C(NC1CCN(Cc2ccccc2)CC1)c1[nH]c(C(F)(F)F)nc1-c1ccccc1	none
COC(=O)c1ccc(C(=O)OC)c(NC(=O)Oc2ccccc2)c1	none
CCOc1cc(/C=C2\SC(=N)N(c3nccs3)C2=O)ccc1OCCN1CCOCC1	Cardio protect 54, ARFGAP1 inhibitor 39 | ARFGAP1 confirm 43
COC(=O)[C@H](N[C@H](/C=C/c1ccccc1)[C@@H](O)Cc1ccccc1)c1ccccc1	none (no result: Neddyl block, Cardio protect)
CSc1ccc(OC2(C)CCN(Cc3ccc(C(C)C)cc3)C2)cc1 (stereo not drawn)	none
CCN1CCCC1CNC(=O)c1ccc2c(c1)NC(=O)/C(=C\c1ccc(OC)c(OC)c1)S2 (stereo not drawn)	ARFGAP1 inhibitor 39 | ARFGAP1 confirm 83
COCCCNC(=O)C(C#N)c1nc2ccccc2nc1N1CCCC1 (stereo not drawn)	none (not shown: Neddyl block)
CCOC(=O)c1ccc(-c2ccc3c(=O)c4ccccc4n(C)c3c2)cc1F	ARFGAP1 inhibitor 26.4 | ARFGAP1 confirm inactive
COc1ccc(O)c(-c2cc(-c3ccccc3Cl)[nH]n2)c1	ARFGAP1 inhibitor 30.3 | ARFGAP1 confirm inactive
CC1(C(=O)Nc2cccc(C(F)(F)F)c2)Cc2c(-c3cccc(C(F)(F)F)c3)ccnc2O1 (stereo not drawn)	ARFGAP1 inhibitor 33.7 | ARFGAP1 confirm inactive
Cc1nn(-c2ccc(Cl)cc2)c(=O)c2ccccc12	none
Cn1c(=O)c2c(-c3ccccc3F)c3c(nc2n(C)c1=O)-c1ccccc1C3O (stereo not drawn)	ARFGAP1 inhibitor 25 | ARFGAP1 confirm inactive
CC(=O)Nc1ccc(OCC(O)Cn2c3ccccc3c3ccccc32)c(C)c1 (stereo not drawn)	ARFGAP1 inhibitor 25.4 | ARFGAP1 confirm 25.8
COc1ccc(CNC(=O)C[C@@H]2C[C@H]3c4cc(NC(=O)NC5CCCC5)ccc4O[C@H]3[C@H](CO)O2)cc1	none
O=C(O)c1ccc(Cn2cnc3scc(-c4ccccc4)c3c2=O)cc1	ARFGAP1 inhibitor 25.1 | ARFGAP1 confirm inactive
Cc1cc(N=Cc2c(O)ccc3ccccc23)no1	none
